Assay results published in ChEMBL document CHEMBL1268844, “Synthesis of novel 3-amino and 29-hydroxamic acid derivatives of glycyrrhetinic acid as selective 11β-hydroxysteroid dehydrogenase 2 inhibitors” (Bioorg Med Chem, 2010).

What was measured:
[1] = biological target: T1, 11-beta-hydroxysteroid dehydrogenase type 2 (Homo sapiens) (UniProt P80365); assay: Inhibition of human recombinant 11beta-HSD2 expressed in HEK293 cells assessed as residual conversion of [1,2,6,7-3H]-cortisol to cortisone at 0.2 uM by scintillation counting; format: cell-based
T1 sequence (whole entry): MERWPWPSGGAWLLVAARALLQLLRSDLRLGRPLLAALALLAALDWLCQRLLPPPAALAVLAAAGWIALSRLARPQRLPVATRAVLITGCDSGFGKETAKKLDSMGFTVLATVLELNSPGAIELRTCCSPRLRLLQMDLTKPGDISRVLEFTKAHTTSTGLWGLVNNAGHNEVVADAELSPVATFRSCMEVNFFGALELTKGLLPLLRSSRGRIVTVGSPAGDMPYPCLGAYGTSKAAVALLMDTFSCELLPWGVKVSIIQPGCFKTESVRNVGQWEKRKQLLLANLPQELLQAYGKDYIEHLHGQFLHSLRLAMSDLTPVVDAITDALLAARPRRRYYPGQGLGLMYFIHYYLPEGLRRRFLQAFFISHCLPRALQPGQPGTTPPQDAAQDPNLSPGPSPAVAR
Outline: (§1)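 HEK-293 cells transfected with pcDNA3 encoding human enzyme carrying C-terminal FLAG tag. Compounds diluted from DMSO stocks, used immediately, screened at final 200 nM. Reactions stopped with methanol containing 2 mM unlabeled cortisone and cortisol. Steroids separated by TLC, then scintillation counting; readout is residual substrate conversion.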

[2] = biological target: T2, 11-beta-hydroxysteroid dehydrogenase 1 (Homo sapiens, UniProt P28845); assay: Inhibition of human recombinant 11beta-HSD1 expressed in HEK293 cells assessed as residual conversion of [1,2-3H]-cortisone to cortisol at 0.2 uM by scintillation counting; format: cell-based; outline: as §1
Target sequence in this assay (P28845 whole entry, looked up): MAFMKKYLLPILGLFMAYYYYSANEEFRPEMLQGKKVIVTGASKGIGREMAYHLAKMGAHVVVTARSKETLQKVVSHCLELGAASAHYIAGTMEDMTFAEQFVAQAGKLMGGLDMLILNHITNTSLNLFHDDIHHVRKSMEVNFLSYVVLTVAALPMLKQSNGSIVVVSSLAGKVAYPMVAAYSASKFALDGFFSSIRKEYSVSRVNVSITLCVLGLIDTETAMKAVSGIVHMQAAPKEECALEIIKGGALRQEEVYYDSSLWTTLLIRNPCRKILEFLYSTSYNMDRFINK

[3] = biological target: T2, 11-beta-hydroxysteroid dehydrogenase 1; assay: Inhibition of human recombinant 11beta-HSD1 expressed in HEK293 cells assessed as conversion of [1,2-3H]-cortisone to cortisol by scintillation counting; format: cell-based
Target sequence in this assay (P28845 whole entry): as the sequence (P28845 whole entry, looked up) above

[4] = biological target: T3, 11-beta-hydroxysteroid dehydrogenase type 2 (Homo sapiens, UniProt P80365); assay: Inhibition of human recombinant 11beta-HSD2 expressed in HEK293 cells assessed as conversion of [1,2,6,7-3H]-cortisol to cortisone by scintillation counting; format: cell-based
T3 sequence (P80365 whole entry): T1 sequence (whole entry)

[5] = Selectivity ratio of IC50 for human recombinant 11beta-HSD2 to IC50 for human recombinant 11beta-HSD1

| Activity [1] [%] | Activity [2] [%] | IC50 [3] [µM] | IC50 [4] [µM] | SMILES | Ratio [5] |
| --- | --- | --- | --- | --- | --- |
| 84 | 99 | – | – | C=CCONC(=O)[C@@]1(C)CC[C@]2(C)CC[C@]3(C)C(=CC(=O)[C@@H]4[C@@]5(C)CC[C@H](OC(C)=O)C(C)(C)[C@@H]5CC[C@]43C)[C@@H]2C1 | – |
| 7 | 71 | – | – | CN(O)C(=O)[C@@]1(C)CC[C@]2(C)CC[C@]3(C)C(=CC(=O)[C@@H]4[C@@]5(C)CC[C@H](O)C(C)(C)[C@@H]5CC[C@]43C)[C@@H]2C1 | – |
| 4 | 72 | – | – | CC(=O)N[C@H]1CC[C@]2(C)[C@H]3C(=O)C=C4[C@@H]5C[C@@](C)(C(=O)N(C)O)CC[C@]5(C)CC[C@@]4(C)[C@]3(C)CC[C@H]2C1(C)C | – |
| 4 | 32 | – | – | CC1(C)[C@H](NS(C)(=O)=O)CC[C@]2(C)[C@H]3C(=O)C=C4[C@@H]5C[C@@](C)(C(=O)O)CC[C@]5(C)CC[C@@]4(C)[C@]3(C)CC[C@@H]12 | – |
| 82 | 88 | – | – | CN(O)C(=O)[C@@]1(C)CC[C@]2(C)CC[C@]3(C)C(=CC(=O)[C@@H]4[C@@]5(C)CC[C@@H](NS(=O)(=O)C(F)(F)F)C(C)(C)[C@@H]5CC[C@]43C)[C@@H]2C1 | – |
| – | – | 1.51 | – | CO/N=C1\CC[C@]2(C)[C@H]3C(=O)C=C4[C@@H]5C[C@@](C)(C(=O)O)CC[C@]5(C)CC[C@@]4(C)[C@]3(C)CC[C@H]2C1(C)C | – |
| 72 | 95 | – | – | CON(C)C(=O)[C@@]1(C)CC[C@]2(C)CC[C@]3(C)C(=CC(=O)[C@@H]4[C@@]5(C)CC[C@H](OC(C)=O)C(C)(C)[C@@H]5CC[C@]43C)[C@@H]2C1 | – |
| 4 | 58 | – | – | CC1(C)[C@@H](NS(C)(=O)=O)CC[C@]2(C)[C@H]3C(=O)C=C4[C@@H]5C[C@@](C)(C(=O)O)CC[C@]5(C)CC[C@@]4(C)[C@]3(C)CC[C@@H]12 | – |
| – | – | 1.16 | – | CC1(C)[C@@H](O)CC[C@]2(C)[C@H]3C(=O)C=C4[C@@H]5C[C@@](C)(C(=O)NO)CC[C@]5(C)CC[C@@]4(C)[C@]3(C)CC[C@@H]12 | – |
| – | – | 0.929 | 2.13 | CONC(=O)[C@@]1(C)CC[C@]2(C)CC[C@]3(C)C(=CC(=O)[C@@H]4[C@@]5(C)CC[C@H](O)C(C)(C)[C@@H]5CC[C@]43C)[C@@H]2C1 | 0.4 |
| 2 | 33 | 0.0427 | 0.0145 | CON[C@H]1CC[C@]2(C)[C@H]3C(=O)C=C4[C@@H]5C[C@@](C)(C(=O)O)CC[C@]5(C)CC[C@@]4(C)[C@]3(C)CC[C@H]2C1(C)C | – |
| – | – | 0.626 | – | CC(=O)O[C@H]1CC[C@]2(C)[C@H]3C(=O)C=C4[C@@H]5C[C@@](C)(C(=O)NO)CC[C@]5(C)CC[C@@]4(C)[C@]3(C)CC[C@H]2C1(C)C | – |
| 50 | 99 | – | – | CC1(C)[C@H](NS(=O)(=O)C(F)(F)F)CC[C@]2(C)[C@H]3C(=O)C=C4[C@@H]5C[C@@](C)(C(=O)O)CC[C@]5(C)CC[C@@]4(C)[C@]3(C)CC[C@@H]12 | – |
| 85 | 86 | – | – | CC(=O)O[C@H]1CC[C@]2(C)[C@H]3C(=O)C=C4[C@@H]5C[C@@](C)(C(=O)N(O)C(C)(C)C)CC[C@]5(C)CC[C@@]4(C)[C@]3(C)CC[C@H]2C1(C)C | – |
| – | – | 0.825 | 0.458 | CC(=O)N[C@H]1CC[C@]2(C)[C@H]3C(=O)C=C4[C@@H]5C[C@@](C)(C(=O)O)CC[C@]5(C)CC[C@@]4(C)[C@]3(C)CC[C@H]2C1(C)C | – |
| 44 | 71 | – | – | CN(O)C(=O)[C@@]1(C)CC[C@]2(C)CC[C@]3(C)C(=CC(=O)[C@@H]4[C@@]5(C)CC[C@H](NS(=O)(=O)C(F)(F)F)C(C)(C)[C@@H]5CC[C@]43C)[C@@H]2C1 | – |
| 30 | 93 | – | – | CON[C@H]1CC[C@]2(C)[C@H]3C(=O)C=C4[C@@H]5C[C@@](C)(C(=O)N(C)O)CC[C@]5(C)CC[C@@]4(C)[C@]3(C)CC[C@H]2C1(C)C | – |
| 5 | 43 | 0.0619 | 0.0049 | CON[C@@H]1CC[C@]2(C)[C@H]3C(=O)C=C4[C@@H]5C[C@@](C)(C(=O)O)CC[C@]5(C)CC[C@@]4(C)[C@]3(C)CC[C@H]2C1(C)C | – |
| 22 | 87 | – | – | CC1(C)[C@@H](NS(=O)(=O)C(F)(F)F)CC[C@]2(C)[C@H]3C(=O)C=C4[C@@H]5C[C@@](C)(C(=O)O)CC[C@]5(C)CC[C@@]4(C)[C@]3(C)CC[C@@H]12 | – |

| SMILES | Activity [1] [%] | Activity [2] [%] | IC50 [3] [µM] | IC50 [4] [µM] | Ratio [5] |
| --- | --- | --- | --- | --- | --- |
| CC1(C)C(=O)CC[C@]2(C)[C@H]3C(=O)C=C4[C@@H]5C[C@@](C)(C(=O)O)CC[C@]5(C)CC[C@@]4(C)[C@]3(C)CC[C@@H]12 | – | – | 0.619 | – | – |
